Active and inactive are the calls of the source. No cut-off for these calls is given here.

Data set [1] concerns Rattus norvegicus. Put plainly: Increase of pain perception in Wistar rat assessed as latency at 10 to 40 mg/kg, ip measured after 30 to 45 mins by hotplate method. The format is functional, organism-based. The procedure, abridged: (§1)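 Individually housed rats (22 °C, 12:12 h light–dark, food and water ad libitum) were randomized to ip vehicle, 10, 20 or 40 mg/kg. Extra groups (n = 10) got 20 or 40 mg/kg 15 min after AM251 (3 mg/kg ip); another group got AM251 alone. Pain perception was read as hot-plate latency to signs of discomfort.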

The test system of data set [2] is Rattus norvegicus. Nature of the data set: Increase of pain perception in Wistar rat assessed as latency at 20 to 40 mg/kg, ip measured after 30 to 45 mins by hotplate method in presence of AM251. The format is functional, organism-based. The procedure, abridged:
as §1

In data set [3] the test system is Rattus norvegicus. Put plainly: Reduction of core temperature in Wistar rat at 10 to 40 mg/kg, ip after 15 mins. The format is functional. As to conditions: dose mg/kg 10-40; route intraperitoneal. An outline of the steps: (§2)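 Individually housed rats (22 °C, 12:12 h light–dark) were randomized to ip vehicle, 10, 20 or 40 mg/kg. Extra groups (n = 10) got 20 or 40 mg/kg 15 min after AM251 (3 mg/kg ip), plus an AM251-alone group. Core temperature was measured with a rectal probe after injection.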

Data set [4] deals with Rattus norvegicus. Put plainly: Reduction of core temperature in Wistar rat at 10 to 40 mg/kg, ip up to 45 mins. The format is functional. As to conditions: dose mg/kg 10-40; route intraperitoneal. The procedure, abridged:
as §2

The test system of data set [5] is Rattus norvegicus. Nature of the data set: Increase of pain perception in ip dosed Wistar rat assessed as latency after 30 to 45 mins by hotplate method. The format is functional, organism-based. An outline of the steps:
as §1

Data set [6] relates to Rattus norvegicus. Put plainly: Reduction of core temperature in ip dosed Wistar rat up to 45 mins. The format is functional, organism-based. The procedure, abridged: as §2
In data set [7] the test system is Rattus norvegicus. Nature of the data set: Reduction of core temperature in Wistar rat at 10 to 40 mg/kg, ip measured up to 45 mins in presence of AM251. The format is functional, organism-based. The procedure, abridged: as §2
Data set [8] has as its system Rattus norvegicus. Nature of the data set: Effect on sleep-awake cycle in Wistar rat assessed as increase in rapid eye movement sleep at 20 mg/kg, ip measured up to 4 hrs by electromyographic analysis. The format is functional, organism-based. Also on record: dose 20 mg/kg. An outline of the steps: (§3)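 Rats (n = 6/group) had two hippocampal EEG electrodes implanted stereotaxically under ketamine/xylazine/acepromazine anaesthesia, then recovered 10 days and habituated 24 h. Two ip injections 15 min apart: DMSO (1 ml/kg) or AM251, then vegetal oil (1 ml/kg) or test drug. Dosing was at dark-phase onset. Wake, SWS and REMS were scored from EEG/EMG as time per hour over 12 h, plus sleep latency.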

For data set [9], the system named is Rattus norvegicus. Put plainly: Effect on sleep-awake cycle in Wistar rat assessed as increase in rapid eye movement sleep at 20 mg/kg, ip measured up to 4 hrs by electromyographic analysis in presence of AM251. The format is functional, organism-based. Details: dose 20 mg/kg. The procedure, abridged:
as §3

The test system of data set [10] is Rattus norvegicus. Put plainly: Induction addiction in Wistar rat at 20 mg/kg, ip assessed as signs of dependence. Details: dose 20 mg/kg, route intraperitoneal. The format is ADME, organism-based. As to conditions: in vivo. The procedure, abridged:
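Conditioned place preference test at 20 mg/kg; time spent in the drug-paired compartment A was recorded as the index of rewarding effect or dependence.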

In data set [11] the test system is Rattus norvegicus. Put plainly: Effect on sleep-awake cycle in Wistar rat assessed as increase in non rapid eye movement sleep at 20 mg/kg, ip measured up to 4 hrs by electromyographic analysis. The format is functional, organism-based. Also on record: dose 20 mg/kg. An outline of the steps: as §3

For the compound `CCCCCC[C@H](C/C=C\CCCCCCCC(=O)N1CC2CC1CN2C)OC(=O)Cc1ccccc1` (stereo partly specified), the result in the data set on Rattus norvegicus [1], in the data set with Rattus norvegicus [8] and in the data set on Rattus norvegicus [11] was Active. Further, the result in the data set on Rattus norvegicus [2], in the data set with Rattus norvegicus [5], in the data set with Rattus norvegicus [6], in the data set on Rattus norvegicus [7] and in the data set with Rattus norvegicus [9] was inactive. The T in the data set with Rattus norvegicus [3] worked out at 1 °C; in the data set on Rattus norvegicus [4] it was 1.5 °C. The Activity result with Rattus norvegicus [10] is “Non-toxic”.

Source of the values: ChEMBL document CHEMBL1155512, “Chemoenzymatic synthesis and cannabinoid activity of a new diazabicyclic amide of phenylacetylricinoleic acid” (Bioorg Med Chem Lett, 2010).
